Data set [1] addresses Spike glycoprotein (Severe acute respiratory syndrome coronavirus 2, UniProt P0DTC2). Put plainly: Binding affinity to SARS-CoV-2 spike protein receptor-binding domain by biolayer interferometry (BLI) assay. The essentials: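 BLI was run at 25 °C with shaking at 1000 rpm. His-tagged RBD (200 nM) was loaded on Ni-NTA sensors, then peptides were applied at several concentrations, and dissociation was read in baseline wells. Signals were referenced against His-tagged SUMO and RBD-only sensors. Subtracted curves were fitted for ka, kd and Kd.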
On the technique in general: BLI is a label-free optical method that tracks binding on a fibre tip over time.

Data set [2] can be described thus: Stability of the compound in proteinase K (unknown origin) in presence of serum assessed as loss of peptide measured after 2.5 hr. It counts as ADME. Particulars: read-out: Drug degradation.
Data set [3] relates to Vero. Put plainly: Cytotoxicity against African green monkey Vero cells assessed as viable cells measured by MTS assay. Type of data set: cell-based. Particulars: chlorocebus sabaeus. The gist of the method:
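Vero cells (1.5 × 10⁴/well, 24 h growth) were exposed in the neutralization-assay format without virus. Peptides were twofold-diluted from 100 to 0.1953 μM from DMSO stocks diluted in PBS. Viability was read with MTS.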
Background: Formazan colour is commonly taken as a measure of viable cells.

The subject of data set [4] is SARS-CoV-2. Nature of the data set: Antiviral activity against SARS-CoV-2 assessed as neutralization viral infection in Vero cells by measuring cytopathic effect incubated for 4 days by crystal violet staining based assay. It counts as functional, organism-based. Particulars: Severe acute respiratory syndrome coronavirus 2, Vero, 96 h. Background: Cytopathic effects are the visible damage that an infection or toxin causes in cultured cells.

One may read the Kd as the concentration at which binding is half-saturated. In data set [1], `CC[C@@H](C)[C@@H](N)C(=O)N[C@H](CC(N)=O)C(=O)N[C@H](CCC(N)=O)C(=O)N[C@H](Cc1ccc(O)cc1)C(=O)N[C@H](CCSC)C(=O)N[C@H](CCC(=O)O)C(=O)N[C@H](CCC(=O)O)C(=O)N[C@@H](C(=O)N[C@H](CCC(=O)O)C(=O)N[C@H](Cc1cnc[nH]1)C(=O)N[C@H](C)C(=O)N[C@H](C)C(=O)N[C@H](CO)C(=O)N[C@H](CCCNC(=N)N)C(=O)N[C@H](Cc1ccccc1)C(=O)N[C@H](C)C(=O)N[C@H](Cc1ccc(O)cc1)C(=O)N[C@H](Cc1ccccc1)C(=O)N[C@H](Cc1ccccc1)C(=O)N[C@H](Cc1ccc(O)cc1)C(=O)N[C@H](CCC(N)=O)C(=O)N[C@H](Cc1cnc[nH]1)C(=O)N[C@H](CC(C)C)C(=O)N[C@H](C)C(=O)O)[C@H](C)CC` came in with a Kd of 105 nM.

The term IC50 denotes the concentration that gives 50% inhibition. Turning to `CC[C@@H](C)[C@@H](NC(=O)CNC(=O)[C@@H](CC(C)C)NC(=O)CNC(=O)[C@@H](CCCCN)NC(=O)CNC(=O)[C@@H](CC(=O)O)NC(=O)[C@@H](Cc1ccccc1)NC(=O)[C@H](N)CCCNC(=N)N)C(=O)N[C@H](Cc1ccc(O)cc1)C(=O)N[C@H](CCC(N)=O)C(=O)N[C@H](Cc1ccc(O)cc1)C(=O)N[C@H](CCSC)C(=O)N[C@H](CCC(=O)O)C(=O)N[C@H](CCC(=O)O)C(=O)N[C@@H](C(=O)N[C@H](CCC(=O)O)C(=O)N[C@H](Cc1cnc[nH]1)C(=O)N[C@H](C)C(=O)N[C@H](C)C(=O)N[C@H](CO)C(=O)N[C@H](CCCNC(=N)N)C(=O)N[C@H](Cc1ccccc1)C(=O)N[C@H](C)C(=O)N[C@H](Cc1ccc(O)cc1)C(=O)N[C@H](Cc1ccccc1)C(=O)N[C@H](Cc1ccccc1)C(=O)N[C@H](Cc1ccc(O)cc1)C(=O)N[C@H](CCC(N)=O)C(=O)N[C@H](Cc1cnc[nH]1)C(=O)N[C@H](CC(C)C)C(=O)N[C@H](C)C(=O)O)[C@H](C)CC`, in data set [2], the metabolised at 2.5 h was 87.5%. Further, the Kd in data set [1] was determined as 29 nM. The Activity result in data set [3] is “Non-Toxic”. In addition, the IC50 in data set [4] is 5760 nM.

For the compound `CC[C@@H](C)[C@@H](NC(=O)[C@@H](Cc1cnc[nH]1)NC(=O)[C@H](NC(=O)[C@@H](CCC(=O)O)NC(=O)[C@@H](CCC(=O)O)NC(=O)[C@@H](CCSC)NC(=O)[C@@H](CC(C)C)NC(=O)[C@@H](C)NC(=O)[C@@H](Cc1ccc(O)cc1)NC(=O)[C@@H](CC(C)C)NC(=O)[C@@H](C)NC(=O)[C@H](NC(=O)[C@@H](CCC(N)=O)NC(=O)[C@H](N)CC(C)C)[C@H](C)O)[C@H](C)CC)C(=O)N[C@H](C)C(=O)N[C@H](C)C(=O)N[C@H](CC(C)C)C(=O)N[C@H](CCC(=O)O)C(=O)N[C@H](CCCCN)C(=O)N[C@@H](C(=O)N[C@H](Cc1c[nH]c2ccccc12)C(=O)N[C@@H](C(=O)N[C@H](C)C(=O)N[C@H](CC(C)C)C(=O)N[C@H](CCCNC(=N)N)C(=O)N[C@H](Cc1cnc[nH]1)C(=O)N[C@H](CCC(N)=O)C(=O)N[C@H](Cc1ccc(O)cc1)C(=O)N[C@@H](C(=O)O)[C@H](C)O)[C@H](C)O)[C@H](C)O`, the metabolised at 2.5 h in data set [2] is 82.9%. Also, the Kd in data set [1] was determined as 31 nM. For the same compound, the Activity entry in data set [3] was “Non-Toxic”. Besides, the IC50 in data set [4] was determined as 6560 nM.

(Values after ChEMBL document CHEMBL5030552, “Computational Design of Potent D-Peptide Inhibitors of SARS-CoV-2” (J Med Chem, 2021).)
